Results taken from ChEMBL document CHEMBL1821634, “Design and synthesis of (+)-discodermolide-paclitaxel hybrids leading to enhanced biological activity” (J Med Chem, 2011).
Calls of active or inactive are those of the source. The calls are words filed in the database; no cut-off is given here.

Tests used:
A549 = assay: Antiproliferative activity against human A549 cells after 72 hrs by SRB method; type: functional, cell-based; conditions: A549, 72 h
Method in brief: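 Cells kept in RPMI with 10% FBS; 800 A549 cells seeded per well, drugs added at increasing concentrations 18 h after plating. Incubated 72 h at 37 °C, then fixed and stained with SRB. IC50 taken as concentration inhibiting growth by 50%.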

MCF7 = assay: Antiproliferative activity against human MCF7 cells after 96 hrs by SRB method; type: functional, cell-based; conditions: MCF7, 96 h
Method in brief: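 MCF-7 cells grown in RPMI plus 10% fetal bovine serum, seeded at 2000 per well. Increasing drug concentrations added 18 h post-plating. Incubation for 96 h at 37 °C, with the later fixation allowing for growth rate, then SRB staining. IC50 is the concentration giving 50% growth inhibition.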

Bos taurus = organism: Bos taurus; assay: Induction of bovine brain tubulin polymerization at 3 uM after 30 mins by SDS-PAGE
Method in brief: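 Tubulin (2.5 μM) in 0.1 M MES, 1 mM EGTA, 1 mM MgCl₂ with 2 mM GTP, incubated with drug at 3 μM for 30 min at 37 °C. Polymer pelleted at 120000g, 37 °C, 1 h. Pellet dissolved in SDS sample buffer and analysed by SDS-PAGE.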

SMILES | IC50 (A549) [nM] | IC50 (MCF7) [nM] | Activity (Bos taurus)
C=C/C=C\[C@H](C)[C@H](OC(N)=O)[C@@H](C)[C@H](O)[C@@H](C)C/C(C)=C\[C@H](C)[C@@H](O)[C@@H](C)/C=C\[C@@H](O)C[C@@H]1OC(=O)[C@H](C)[C@@H](O)[C@H]1C [DISERMOLIDE] | 9.34 | 7.98 | Active
C=C/C=C\[C@H](C)[C@H](OC(=O)NCCCNC(=O)c1cccc(N=[N+]=[N-])c1)[C@@H](C)[C@H](O)[C@@H](C)C/C(C)=C\[C@H](C)[C@@H](O)[C@@H](C)/C=C\[C@@H](O)C[C@@H]1OC(=O)[C@H](C)[C@@H](O)[C@H]1C | 1.05 | 1.66 | Active
CC(=O)O[C@H]1C(=O)[C@@]2(C)[C@H]([C@H](OC(=O)c3ccccc3)[C@]3(O)C[C@H](OC(=O)[C@H](O)[C@@H](NC(=O)c4ccccc4)c4ccccc4)C(C)=C1C3(C)C)[C@]1(OC(C)=O)CO[C@@H]1C[C@@H]2O [PACLITAXEL] | 3.14 | 0.91 | 
C=C/C=C\[C@H](C)[C@H](OC(=O)NCCCNC(=O)c1ccc(N=[N+]=[N-])cc1)[C@@H](C)[C@H](O)[C@@H](C)C/C(C)=C\[C@H](C)[C@@H](O)[C@@H](C)/C=C\[C@@H](O)C[C@@H]1OC(=O)[C@H](C)[C@@H](O)[C@H]1C | 1.21 | 1.9 | Active
C=C/C=C\[C@H](C)[C@H](OC(=O)NCCCCNC(=O)c1ccc(N=[N+]=[N-])cc1)[C@@H](C)[C@H](O)[C@@H](C)C/C(C)=C\[C@H](C)[C@@H](O)[C@@H](C)/C=C\[C@@H](O)C[C@@H]1OC(=O)[C@H](C)[C@@H](O)[C@H]1C | 3.76 | 2.71 | Active
C=C/C=C\[C@H](C)[C@H](OC(=O)NCCCNC(=O)c1ccc(C2(C(F)(F)F)N=N2)cc1)[C@@H](C)[C@H](O)[C@@H](C)C/C(C)=C\[C@H](C)[C@@H](O)[C@@H](C)/C=C\[C@@H](O)C[C@@H]1OC(=O)[C@H](C)[C@@H](O)[C@H]1C | 2.64 | 1.92 | Active
C=C/C=C\[C@H](C)[C@H](OC(=O)NCCNC(=O)c1ccc(N=[N+]=[N-])cc1)[C@@H](C)[C@H](O)[C@@H](C)C/C(C)=C\[C@H](C)[C@@H](O)[C@@H](C)/C=C\[C@@H](O)C[C@@H]1OC(=O)[C@H](C)[C@@H](O)[C@H]1C | 5.61 | 3.64 | Active
